Measurements reported in PubChem BioAssay.
Results filed as inconclusive are left out.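 How the source made its calls, unless noted: active means growth inhibition above 25% in both replicates, a cutoff set 3 SD above the mean; inconclusive means above 25% in only one replicate; inactive means the rest.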

How the values were obtained:
[1] = S. cerevisiae growth inhibition in permissive medium (OD615), pilot counter-assay for S. cerevisiae lifespan shortening project, permissive growth control (AID 705); conditions: OD615, 24 h, at 10 µM, stronger effect = higher value
Outline: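 System: S. cerevisiae with engineered DeaD lifespan system. Medium: SC raffinose/galactose permissive medium. Doses: single compound dose of 10 µM, 0.25% DMSO final. Schedule: 24 h exposure, 30 °C. Measured by: OD615 turbidity read. Read-out: growth inhibition.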

[2] = S. cerevisiae growth inhibition in restrictive medium, OD615, pilot screen, restrictive growth control, yeast lifespan reduction project (AID 706;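 active means growth inhibition above a set limit, 3 SD over mean compound inhibition, in both replicates, cut at about 43% in these data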;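 further: modified DeaD lifespan yeast strain shifted to restrictive glucose medium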); conditions: OD615, 48 h, at 10 µM, stronger effect = higher value
Outline: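 Assay system – genetically modified Saccharomyces cerevisiae, DeaD replicative lifespan assay strain · Medium – CSMM-D glucose medium · Doses – 10 µM compound, 0.25% DMSO · Times – 4 h pre-incubation, 48 h exposure at 30 °C · Signal – optical density at 615 nm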

[3] = doxorubicin toxicity protection in MRP-1 cells – H69AR cells, CellTiter-Glo, duplicate, MRP-1 activator project, pilot screen (AID 807;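 active means viability increase at or above a cutoff of the median across tested compounds plus 3 SD, cut at about 8.5% in these data, passing the limit was not always enough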;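 further: compound pretreatment 18-22 h then 72 h combined with doxorubicin; 0% = doxorubicin alone and 100% = vehicle without doxorubicin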); conditions: H69AR viability with doxorubicin, CellTiter-Glo luminescence; at 10 µM; stronger effect = higher value
[4] = viability of HCT116 without oncogenic beta-catenin – human colon tumor cells, pilot screen (AID 823;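 active means cell viability at or below a set limit in both duplicate runs, the limit being the all-compound median minus 4 SD, cut at about 23% in these data, passing the limit was not always enough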;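 further: 0% = wells killed by 20 µM Hyamine and 100% = untreated DMSO cell wells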); conditions: HCT116 beta-catenin knockout viability, CellTiter-Glo, 60 h; at 10 µM; stronger effect = lower value
[5] = viability of PTEN-null HCT116 cells – cell-based, HCT116 clonal line, CellTiter-Glo, pilot screen (AID 824;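 active means viability at or below 27.92% in each of two runs, the all-compound median minus 4 SD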;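 further: 0% = 20 µM Hyamine control and 100% = vehicle cell control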); conditions: HCT116 PTEN-deleted viability, 60 h, at 10 µM, stronger effect = lower value
[6] = RAM pathway blockade in budding yeast – dse1pr::URA3 reporter, 5-FOA selection, pilot screen (AID 869;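 active means inhibition over a set limit, the all-compound mean plus 3 SD, in both replicate runs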;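 further: 0% = DMSO wells with no growth and 100% = 10 µM 1-NA-PP1 with full growth; RAM network block rescues cells from 5-FOA so hits raise OD615 growth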); conditions: S. cerevisiae dse1pr::URA3 5-FOA growth, OD615, 2 d; at 10 µM; stronger effect = higher value; strain carries analog-sensitive mutant Cbk1 kinase
[7] = RAM signaling pathway blockade in yeast – S. cerevisiae, Pdr1DBD-CYC8 efflux-inhibited sensitized strain, primary screen (AID 1298;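 active means RAM network inhibition above 8.4% in each of two replicates, 3 SD over the compound average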;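 further: 0% = DMSO untreated cells without growth and 100% = 10 µM 1-NA-PP1 full growth; higher means more yeast growth rescued from 5-FOA killing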); conditions: S. cerevisiae cbk1-as DSE1-URA3 strain, 5-FOA growth OD615, 2 d; at 50 µM; stronger effect = higher value

Cc1sc(NC(=O)c2cccs2)c(C(N)=O)c1C
inactive: growth inhibition [1] -6.89% | growth inhibition [2] 22.8% | viability increase [3] -6.53% | viability [4] 80.8% | viability [5] 88.4% | inhibition [6] 0.26% | RAM network inhibition [7] -1.19%

O=C(Nc1ccncc1)c1cccs1
inactive: growth inhibition [1] -6.22% | growth inhibition [2] 4.99% | viability increase [3] -2.27% | viability [4] 105% | viability [5] 95.2% | inhibition [6] 1.87% | RAM network inhibition [7] 0.93%

CCN(CC)S(=O)(=O)c1ccc(-c2nnco2)cc1
inactive: growth inhibition [1] -23.5% | growth inhibition [2] -16.6% | viability increase [3] -0.57% | viability [4] 100% | viability [5] 97.9% | inhibition [6] 3.09% | RAM network inhibition [7] 1.46%

COc1ccc(-n2cnnc2)cc1
inactive: growth inhibition [1] -1.44% | growth inhibition [2] -0.83% | viability increase [3] -2.88% | viability [4] 98.2% | viability [5] 101% | inhibition [6] 1.05% | RAM network inhibition [7] -0.78%

CCOC(=O)c1c(C)n(C)c2ccc(OCC(O)CN3CCN(C)CC3)cc12 (stereo not drawn)
inactive: growth inhibition [1] -9.58% | growth inhibition [2] -16.5% | viability increase [3] -1.87% | viability [4] 96.2% | viability [5] 106% | inhibition [6] 1.1% | RAM network inhibition [7] -0.99%

CCCc1nc(C)c(-c2ccc(OC)c(OC)c2)c(=O)[nH]1
inactive: growth inhibition [1] -17.9% | growth inhibition [2] -15.2% | viability increase [3] -0.18% | viability [4] 101% | viability [5] 95.3% | inhibition [6] 2.53% | RAM network inhibition [7] 0.84%

CC1CCCC(C)N1c1nnc(NC(=O)Cn2c(=O)oc3ccccc32)s1 (stereo not drawn)
inactive: growth inhibition [1] -4.67% | growth inhibition [2] 9.9% | viability increase [3] 0.39% | viability [4] 95.1% | viability [5] 99.2% | inhibition [6] 1.85% | RAM network inhibition [7] 3.6%

CCSc1nnc(NC(=O)CSc2nc3c(c(=O)n2-c2ccccc2)SCC3)s1
inactive: growth inhibition [1] -6.26% | growth inhibition [2] -2.77% | viability increase [3] -1.11% | viability [4] 100% | viability [5] 103% | inhibition [6] 2.82% | RAM network inhibition [7] 4.35%

CC1(C)CCCC2=C1CC1C(=O)N(O)C(=O)C1C2 (stereo not drawn)
inactive: growth inhibition [1] -8.79% | growth inhibition [2] -12.1% | viability increase [3] -1.21% | viability [4] 102% | viability [5] 87.8% | inhibition [6] 1.96% | RAM network inhibition [7] 1.62%

COC(=O)c1ccc(NC(=O)c2cccc(OC)c2)cc1
inactive: growth inhibition [1] -1.57% | growth inhibition [2] 7.93% | viability increase [3] 1.59% | viability [4] 69.9% | viability [5] 80.7% | inhibition [6] 0.875% | RAM network inhibition [7] 8.05%

COc1ccc(OC)c(C2CC(=O)N3CN(c4ccccc4F)CSC3=C2C#N)c1 (stereo not drawn)
inactive: growth inhibition [1] 8.3% | growth inhibition [2] 14.5% | viability increase [3] -1.77% | viability [4] 98.3% | viability [5] 101% | inhibition [6] 1.03% | RAM network inhibition [7] 8.39%

CCCc1c(C(=O)OCC)[nH]c2c1C(=O)CCC2
inactive: growth inhibition [1] 1.82% | growth inhibition [2] 2.14% | viability increase [3] -2.07% | viability [4] 107% | viability [5] 95.3% | inhibition [6] 1.46% | RAM network inhibition [7] 2.61%

O=C(NCCOC(=O)c1ccc(C(=O)OCCNC(=O)c2ccccc2)o1)c1ccccc1
inactive: growth inhibition [1] 4.22% | growth inhibition [2] 13.6% | viability increase [3] 0.02% | viability [4] 100% | viability [5] 103% | inhibition [6] 1.25% | RAM network inhibition [7] 6.33%

Cc1nc2ccccc2n1-c1ccccc1
inactive: growth inhibition [1] -0.46% | growth inhibition [2] 10.2% | viability increase [3] 0.08% | viability [4] 89.1% | viability [5] 96.4% | inhibition [6] 0.185% | RAM network inhibition [7] 4.25%

COC(=O)c1ccsc1NC(=O)C1=COCCO1
inactive: growth inhibition [1] -9% | growth inhibition [2] -1.36% | viability increase [3] -0.42% | viability [4] 106% | viability [5] 102% | inhibition [6] 0.91% | RAM network inhibition [7] 2.35%

O=C(O)CCC(=O)N1CCc2cc(S(=O)(=O)Nc3ccc4c(c3)OCCO4)ccc21
inactive: growth inhibition [1] -4.35% | growth inhibition [2] -7.19% | viability increase [3] -1.45% | viability [4] 94% | viability [5] 96.3% | inhibition [6] 0.535% | RAM network inhibition [7] -1.56%

Cn1ccnc1SCC(=O)c1cc2ccccc2o1
inactive: growth inhibition [1] -6.64% | growth inhibition [2] -0.315% | viability increase [3] -2.52% | viability [4] 95.7% | viability [5] 99.4% | inhibition [6] 0.57% | RAM network inhibition [7] 1.04%

COC(=O)C1=C(C)N(C)C(=O)NC1c1ccc(O)c(OC)c1 (stereo not drawn)
inactive: growth inhibition [1] 0.58% | growth inhibition [2] -7.74% | viability increase [3] -0.98% | viability [4] 105% | viability [5] 98.9% | inhibition [6] 0.425% | RAM network inhibition [7] 6.2%

NC(=O)C1CCN(c2ncnc3c2c(-c2ccccc2)cn3-c2ccccc2)CC1
inactive: growth inhibition [1] -2.17% | growth inhibition [2] 8.02% | viability increase [3] -4.62% | viability [4] 81.3% | viability [5] 81.9% | inhibition [6] -0.35% | RAM network inhibition [7] 3.9%

Cc1nn(C)cc1CN(C)C(=O)c1sc2cccc(Cl)c2c1Cl
inactive: growth inhibition [1] -4.77% | growth inhibition [2] 5.83% | viability increase [3] 0.61% | viability [4] 84.1% | viability [5] 82.1% | inhibition [6] -0.12% | RAM network inhibition [7] 3.58%

CC(=O)N1CCN(c2ccc(NCc3ccc(C)s3)cc2)CC1
inactive: growth inhibition [1] -5.79% | growth inhibition [2] 8.29% | viability increase [3] -2.32% | viability [4] 99% | viability [5] 95% | inhibition [6] 1.92% | RAM network inhibition [7] 7.94%

Cc1ccc(NC(=O)c2ccco2)cc1C
inactive: growth inhibition [1] 4.04% | growth inhibition [2] 0.435% | viability increase [3] -3.07% | viability [4] 95.5% | viability [5] 90.5% | inhibition [6] 0.665% | RAM network inhibition [7] 0.93%

CCOC(=O)c1cc(-c2ccc(F)cc2)n(CC(=O)Nc2nccs2)c1C
inactive: growth inhibition [1] -11.3% | growth inhibition [2] 1.7% | viability increase [3] -5.35% | viability [4] 59% | viability [5] 62.6% | inhibition [6] 1.99% | RAM network inhibition [7] 4.55%

O=C(CCn1c(=O)oc2ccccc21)NCc1ccc2c(c1)OCO2
inactive: growth inhibition [1] -11.4% | growth inhibition [2] -19.9% | viability increase [3] -2.85% | viability [4] 100% | viability [5] 91.3% | inhibition [6] 2.35% | RAM network inhibition [7] 6.04%
